Reference: ChEMBL document CHEMBL4028913, “Discovery of Novel Potent VEGFR-2 Inhibitors Exerting Significant Antiproliferative Activity against Cancer Cell Lines” (J Med Chem, 2018)
The source made the active and inactive calls. The calls are words filed in the database; no cut-off is given here.

Legend:
[1] = biological target: Proto-oncogene tyrosine-protein kinase Src (Homo sapiens) (UniProt P12931); conditions: at 0.5 µM
[2] = system: MDA-MB-231; test: Cytotoxicity against human MDA-MB-231 cells after 48 hrs by SRB assay; type: functional; conditions: MDA-MB-231, 48 h
Summary of the method: (§1)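 NCI-60 panel; cells grown in RPMI 1640 with 5% FBS and 2 mM L-glutamine, plated at 5000–40 000 cells/well by doubling time, preincubated 24 h (37 °C, 5% CO2). Drug added at five concentrations, 1-log steps from 10−4 to 10−8 M, for 48 h. Fixed with TCA, stained with 0.4% SRB, absorbance read at 515 nm. Percent growth computed against time-zero and untreated controls; GI50, TGI and LC50 derived.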

[3] = Potency index, ratio of sorafenib GI50 to test compound GI50 for human breast cancer cells; type: functional, Breast cancer cell
Summary of the method: (§2)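 GI50 is the concentration giving 50% reduction in net protein increase relative to control. Potency index is the reference-drug GI50 divided by the test-compound GI50.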

[4] = biological target: Ephrin type-A receptor 3 (Homo sapiens) (UniProt P29320); test: Inhibition of human EPHA3 at 0.5 uM relative to control
Chain of Ephrin type-A receptor 3 (Homo sapiens) (P29320 whole entry): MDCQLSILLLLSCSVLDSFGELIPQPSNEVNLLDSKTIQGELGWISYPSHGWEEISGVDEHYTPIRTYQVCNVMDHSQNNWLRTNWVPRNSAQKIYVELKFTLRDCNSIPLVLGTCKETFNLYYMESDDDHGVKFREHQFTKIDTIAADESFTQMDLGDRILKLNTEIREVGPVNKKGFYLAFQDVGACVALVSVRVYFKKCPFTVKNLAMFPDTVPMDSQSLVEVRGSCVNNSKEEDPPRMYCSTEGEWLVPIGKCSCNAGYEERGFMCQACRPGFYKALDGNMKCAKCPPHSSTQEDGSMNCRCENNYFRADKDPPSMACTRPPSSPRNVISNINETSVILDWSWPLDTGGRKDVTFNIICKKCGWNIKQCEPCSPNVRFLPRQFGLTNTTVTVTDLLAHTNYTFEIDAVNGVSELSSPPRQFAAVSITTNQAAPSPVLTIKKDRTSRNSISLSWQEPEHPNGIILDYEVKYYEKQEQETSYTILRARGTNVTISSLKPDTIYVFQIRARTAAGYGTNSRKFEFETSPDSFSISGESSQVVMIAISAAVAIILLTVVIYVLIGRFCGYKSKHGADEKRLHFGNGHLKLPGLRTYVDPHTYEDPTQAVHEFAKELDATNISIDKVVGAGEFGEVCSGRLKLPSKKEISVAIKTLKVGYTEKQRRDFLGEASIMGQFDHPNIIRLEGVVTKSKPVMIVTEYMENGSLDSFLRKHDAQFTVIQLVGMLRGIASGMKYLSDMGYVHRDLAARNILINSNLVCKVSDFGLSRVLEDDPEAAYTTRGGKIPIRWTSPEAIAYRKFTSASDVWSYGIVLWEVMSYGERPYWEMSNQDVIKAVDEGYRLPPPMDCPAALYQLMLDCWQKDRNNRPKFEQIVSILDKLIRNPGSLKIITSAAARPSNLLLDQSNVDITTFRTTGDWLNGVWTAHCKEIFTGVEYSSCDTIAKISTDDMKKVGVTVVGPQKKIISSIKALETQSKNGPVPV

[5] = system: CCRF-CEM; test: Cytotoxicity against human CCRF-CEM cells after 48 hrs by SRB assay; type: functional
Summary of the method: as §1

[6] = Potency index, ratio of test compound LC50 to sorafenib LC50 for human renal cancer cells; type: functional, Renal cancer cell
[7] = Potency index, ratio of sunitinib GI50 to test compound GI50 for human CNS cancer cells; type: functional, CNS cancer cell
Summary of the method: as §2

[8] = biological target: STE20-like serine/threonine-protein kinase (Homo sapiens) (UniProt Q9H2G2); test: Inhibition of human SLK at 0.5 uM relative to control
Chain of STE20-like serine/threonine-protein kinase (Homo sapiens) (Q9H2G2 whole entry, looked up): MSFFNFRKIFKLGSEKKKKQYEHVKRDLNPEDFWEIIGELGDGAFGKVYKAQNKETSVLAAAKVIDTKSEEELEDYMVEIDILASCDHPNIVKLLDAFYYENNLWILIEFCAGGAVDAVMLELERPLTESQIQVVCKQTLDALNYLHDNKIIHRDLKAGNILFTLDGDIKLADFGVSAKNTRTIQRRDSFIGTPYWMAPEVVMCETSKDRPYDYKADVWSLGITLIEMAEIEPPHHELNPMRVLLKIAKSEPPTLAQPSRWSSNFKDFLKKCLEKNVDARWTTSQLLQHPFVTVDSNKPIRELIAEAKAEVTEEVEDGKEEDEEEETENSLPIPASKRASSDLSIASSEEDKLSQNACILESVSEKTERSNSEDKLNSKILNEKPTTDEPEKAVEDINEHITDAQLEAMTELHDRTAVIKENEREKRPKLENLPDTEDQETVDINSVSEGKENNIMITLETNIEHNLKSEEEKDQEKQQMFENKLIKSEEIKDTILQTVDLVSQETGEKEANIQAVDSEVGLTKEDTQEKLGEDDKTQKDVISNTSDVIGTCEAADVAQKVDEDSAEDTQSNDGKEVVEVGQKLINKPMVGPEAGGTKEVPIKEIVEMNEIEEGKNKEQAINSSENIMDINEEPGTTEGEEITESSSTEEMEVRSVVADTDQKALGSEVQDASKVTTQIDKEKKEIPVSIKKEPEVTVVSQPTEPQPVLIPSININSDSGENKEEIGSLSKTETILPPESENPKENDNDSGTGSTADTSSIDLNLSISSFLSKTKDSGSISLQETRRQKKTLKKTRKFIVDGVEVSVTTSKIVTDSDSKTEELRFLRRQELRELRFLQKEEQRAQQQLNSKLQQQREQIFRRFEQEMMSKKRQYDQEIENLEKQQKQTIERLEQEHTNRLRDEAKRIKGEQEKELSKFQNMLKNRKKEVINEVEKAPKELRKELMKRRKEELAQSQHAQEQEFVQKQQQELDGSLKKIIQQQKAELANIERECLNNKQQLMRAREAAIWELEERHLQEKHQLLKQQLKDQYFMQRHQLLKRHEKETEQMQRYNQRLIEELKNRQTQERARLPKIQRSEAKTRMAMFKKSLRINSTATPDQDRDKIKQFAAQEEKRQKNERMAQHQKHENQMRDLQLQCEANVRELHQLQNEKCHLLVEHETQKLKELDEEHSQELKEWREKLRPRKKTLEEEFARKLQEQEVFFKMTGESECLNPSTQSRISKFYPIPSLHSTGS

[9] = Potency index, ratio of test compound LC50 to sunitinib LC50 for human renal cancer cells; type: functional, Renal cancer cell
[10] = system: SN12C; test: Cytotoxicity against human SN12C cells after 48 hrs by SRB assay; type: functional
Summary of the method: as §1

[11] = Potency index, ratio of test compound LC50 to sunitinib LC50 for human prostate cancer cells; type: functional, Prostate cancer cell
[12] = system: EKVX; test: Cytotoxicity against human EKVX cells after 48 hrs by SRB assay; type: functional
Summary of the method: as §1

[13] = system: SK-MEL-5; test: Cytotoxicity against human SK-MEL-5 cells after 48 hrs by SRB assay; type: functional; conditions: SK-MEL-5, 48 h
Summary of the method: as §1

[14] = Potency index, ratio of sunitinib GI50 to test compound GI50 for human colon cancer cells; type: functional, Colon cancer cell
Summary of the method: as §2

[15] = system: LOX IMVI; test: Cytotoxicity against human LOXIMVI cells after 48 hrs by SRB assay; type: functional
Summary of the method: as §1

[16] = system: U-251; test: Cytotoxicity against human U251 cells after 48 hrs by SRB assay; type: functional; conditions: U-251, 48 h
Summary of the method: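 NCI-60 panel, five doses at 1-log steps from 10−4 to 10−8 M. Cells grown in RPMI 1640 with 5% FBS and 2 mM L-glutamine, seeded at 5000–40 000 cells/well and preincubated 24 h. Tz plates were TCA-fixed at drug addition. Drug exposure 48 h at 37 °C, then TCA fixation, 0.4% SRB stain and absorbance at 515 nm. GI50 taken from percent growth relative to Tz and control.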

[17] = system: SK-OV-3; test: Cytotoxicity against human SKOV3 cells after 48 hrs by SRB assay; type: functional; conditions: SK-OV-3, 48 h
Summary of the method: as §1

[18] = system: COLO 205; test: Cytotoxicity against human COLO205 cells after 48 hrs by SRB assay; type: functional; conditions: COLO 205, 48 h
Summary of the method: as §1

[19] = system: NCI/ADR-RES; test: Potency index, ratio of sunitinib GI50 to test compound GI50 for human NCI-ADR-RES cells; type: functional
Summary of the method: as §2

[20] = species: Homo sapiens; test: Inhibition of human DDR at 0.5 uM relative to control
[21] = read-out: LC50 (the source's name)

Chain of Proto-oncogene tyrosine-protein kinase Src (Homo sapiens) (P12931 2-536 limits assumed): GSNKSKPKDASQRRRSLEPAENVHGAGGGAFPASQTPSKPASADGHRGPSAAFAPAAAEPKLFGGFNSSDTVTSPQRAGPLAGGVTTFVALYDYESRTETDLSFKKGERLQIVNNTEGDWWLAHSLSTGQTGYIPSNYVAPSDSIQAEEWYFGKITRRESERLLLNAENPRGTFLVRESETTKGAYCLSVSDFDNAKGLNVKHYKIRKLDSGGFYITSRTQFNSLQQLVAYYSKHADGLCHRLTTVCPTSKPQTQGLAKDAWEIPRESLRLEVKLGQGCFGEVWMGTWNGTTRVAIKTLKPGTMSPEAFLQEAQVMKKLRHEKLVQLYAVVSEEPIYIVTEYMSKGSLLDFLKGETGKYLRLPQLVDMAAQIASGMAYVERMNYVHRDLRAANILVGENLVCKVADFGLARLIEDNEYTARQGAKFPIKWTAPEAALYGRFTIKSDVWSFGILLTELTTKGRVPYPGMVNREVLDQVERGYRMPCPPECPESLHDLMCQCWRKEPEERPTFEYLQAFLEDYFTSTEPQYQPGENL

Structure (SMILES): COc1cc2ncnc(Oc3ccc(NC(=O)Nc4ccc(CN5CCOCC5)c(C(F)(F)F)c4)c4ccccc34)c2cc1OC
- inhibition [1]: Active
- GI50 [2]: 1.15 µM
- TGI [2]: 7.94 µM
- CC50 [2, 21]: 42.7 µM
- RatioGI50 [3]: 3.9 - 9.5
- inhibition [4]: Active
- GI50 [5]: 1.17 µM
- TGI [5]: 40.7 µM
- CC50 [5, 21]: > 100 µM
- RatioLC50 [6]: 2
- RatioGI50 [7]: 1.1 - 3.7
- inhibition [8]: Active
- RatioLC50 [9]: 1.3
- GI50 [10]: 0.29 µM
- TGI [10]: 1.86 µM
- CC50 [10, 21]: 13.2 µM
- RatioLC50 [11]: 1.7
- GI50 [12]: 0.45 µM
- TGI [12]: 6.46 µM
- CC50 [12, 21]: 67.6 µM
- GI50 [13]: 0.45 µM
- TGI [13]: 2.69 µM
- CC50 [13, 21]: 17 µM
- RatioGI50 [14]: 1.1 - 3.7
- GI50 [15]: 1.1 µM
- TGI [15]: 2.82 µM
- CC50 [15, 21]: 7.24 µM
- GI50 [16]: 1.05 µM
- TGI [16]: 3.98 µM
- CC50 [16, 21]: 27.5 µM
- GI50 [17]: 0.23 µM
- TGI [17]: 0.95 µM
- CC50 [17, 21]: 37.1 µM
- GI50 [18]: 0.38 µM
- TGI [18]: 3.39 µM
- CC50 [18, 21]: > 100 µM
- RatioGI50 [19]: 6.9
- inhibition [20]: Active
